# Assay results reported in ChEMBL document CHEMBL3797161, “Design, Synthesis, and Immunological Evaluation of Benzyloxyalkyl-Substituted 1,2,3-Triazolyl α-GalCer Analogues” (ACS Med Chem Lett, 2016).
# The source made the active and inactive calls. The rule behind the calls is not given here.
# What was measured:
# [1] = target: T1, Antigen-presenting glycoprotein CD1d (Homo sapiens) (UniProt P15813); experiment: Binding affinity to CD1D (unknown origin) assessed as increase in IL-2 production at 100 ng/ml preincubated for 16 hrs followed by Valpha-14 Vbeta-8.2 DN3A4-1.2(1.2) iNKT hybridoma cells addition to compound-CD1D mixture measured after 16 hrs by sandwich ELISA
# T1 sequence (whole entry): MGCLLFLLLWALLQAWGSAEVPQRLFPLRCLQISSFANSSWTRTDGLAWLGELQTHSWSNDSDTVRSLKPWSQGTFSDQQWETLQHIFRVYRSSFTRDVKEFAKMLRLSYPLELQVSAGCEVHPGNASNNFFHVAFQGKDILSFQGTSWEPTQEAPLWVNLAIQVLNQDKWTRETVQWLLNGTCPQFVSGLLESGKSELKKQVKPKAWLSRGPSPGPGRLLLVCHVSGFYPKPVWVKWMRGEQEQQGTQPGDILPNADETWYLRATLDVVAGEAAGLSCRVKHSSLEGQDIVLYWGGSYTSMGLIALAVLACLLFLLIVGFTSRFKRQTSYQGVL
# Summary of the method: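 Glycolipid incubated with CD1d protein for 16 h, then exposed to Vα14 Vβ8.2 DN3A4–1.2 (1.2) iNKT hybridoma cells; IL-2 secreted into the medium quantified.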
# [2] = Solubility of compound in DMSO at 10 to 1000 ng/ml; format: physicochemical
# Mus musculus [3] = species on record: Mus musculus; experiment: Binding affinity to CD1D in Balb/c mouse splenocytes assessed as increase in IL-4 production at 1000 ng/ml at 2 hrs by sandwich ELISA; format: cell-based
# Summary of the method: (§1)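 For cytokine kinetics, BALB/c mouse splenocytes were treated in vitro with glycolipid at 1000 ng/mL. Culture supernatants were sampled at 2, 12 and 24 h, and IL-4 and IFN-γ were quantified.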
# [4] = Cytotoxicity against Balb/c mouse splenocytes assessed as reduction in cell proliferation up to 1000 ng/ml after 48 hrs by MTT assay; format: cell-based; conditions: splenocyte
# Summary of the method: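 Splenocytes from BALB/c mice were exposed to glycolipid at up to 1000 ng/mL for 48 h. Proliferation was read by MTT relative to untreated cells.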
# Mus musculus [5] = species on record: Mus musculus; experiment: Binding affinity to CD1D in Balb/c mouse splenocytes assessed as increase in IFN-gamma production at 1000 ng/ml up to 12 hrs by sandwich ELISA; format: cell-based; summary of the method: as §1
# Mus musculus [6] = species on record: Mus musculus; experiment: Binding affinity to CD1D in Balb/c mouse splenocytes assessed as increase in IFN-gamma production at 1000 ng/ml at 24 hrs by sandwich ELISA; format: cell-based; summary of the method: as §1
# T-cell = experiment: Binding affinity to CD1D in Balb/c mouse splenocytes assessed as T cell stimulation by measuring increase in cytokine expression after 48 hrs by sandwich ELISA; format: cell-based
# Summary of the method: (§2)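 Splenocytes isolated from BALB/c mice were cultured in vitro with glycolipid (dissolved in DMSO) at 10, 100 or 1000 ng/mL for 48 h. IL-2, IL-4 and IFN-γ in the culture were measured by ELISA.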
# Mus musculus [7] = species on record: Mus musculus; experiment: Binding affinity to CD1D in Balb/c mouse splenocytes assessed as increase in IL-2 production at 10 to 1000 ng/ml after 48 hrs by sandwich ELISA; format: cell-based; summary of the method: as §2
# Mus musculus [8] = experiment: Stimulation of IL-4 production in Balb/c mouse at 1 ug, iv after 2 to 48 hrs by sandwich ELISA; format: functional, organism-based
# Summary of the method: (§3)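 BALB/c mice received glycolipid intravenously, 1 μg per animal. IFN-γ and IL-4 expression was then measured in vivo.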
# Mus musculus [9] = species on record: Mus musculus; experiment: Binding affinity to CD1D in Balb/c mouse splenocytes assessed as increase in IL-4 production at 1000 ng/ml up to 24 hrs by sandwich ELISA; format: cell-based; summary of the method: as §1
# Mus musculus [10] = experiment: Stimulation of IFN-gamma production in Balb/c mouse at 1 ug, iv after 2 to 48 hrs by sandwich ELISA; format: functional, organism-based; summary of the method: as §3
# Mus musculus [11] = species on record: Mus musculus; experiment: Binding affinity to CD1D in Balb/c mouse splenocytes assessed as increase in IL-4 production at 10 to 1000 ng/ml after 48 hrs by sandwich ELISA; format: cell-based; summary of the method: as §2
# Mus musculus [12] = species on record: Mus musculus; experiment: Binding affinity to CD1D in Balb/c mouse splenocytes assessed as increase in IFN-gamma production at 10 to 1000 ng/ml after 48 hrs by sandwich ELISA; format: cell-based; summary of the method: as §2
# Mus musculus [13] = species on record: Mus musculus; experiment: Binding affinity to CD1D in Balb/c mouse splenocytes assessed as increase in IFN-gamma production at 1000 ng/ml after 48 hrs by sandwich ELISA; format: cell-based
Activity [1],solubility [2],Activity (Mus musculus [3]),Activity (Mus musculus [5]),Activity (Mus musculus [6]),Activity (Mus musculus [7]),Activity (Mus musculus [9]),Activity (Mus musculus [11]),Activity (Mus musculus [12]),Activity (Mus musculus [13]),SMILES,Activity [4],Activity (T-cell),Activity (Mus musculus [8]),Activity (Mus musculus [10])
,soluble,,,,Active,,,,Active,CCCCCCCCCCCCCC[C@@H](O)[C@@H](O)[C@H](CO[C@H]1O[C@H](CO)[C@H](O)[C@H](O)[C@H]1O)n1cc(COCCCCCCCCCCCCOCCOCc2ccccc2)nn1,Non-toxic,Dose-dependent effect,,
,soluble,,,,Active,,,,,CCCCCCCCCCCCCC[C@@H](O)[C@@H](O)[C@H](CO[C@H]1O[C@H](CO)[C@H](O)[C@H](O)[C@H]1O)n1cc(COCCCCCCCCCCOCc2ccccc2)nn1,Non-toxic,Dose-dependent effect,,
,soluble,,,,Active,,,,,CCCCCCCCCCCCCC[C@@H](O)[C@@H](O)[C@H](CO[C@H]1O[C@H](CO)[C@H](O)[C@H](O)[C@H]1O)n1cc(COCCCCCCCCOCc2ccccc2)nn1,Non-toxic,Dose-dependent effect,Active,Active
,soluble,,,,Active,,,,,CCCCCCCCCCCCCC[C@@H](O)[C@@H](O)[C@H](CO[C@H]1O[C@H](CO)[C@H](O)[C@H](O)[C@H]1O)n1cc(COCCCCCCCCCCCCOCc2ccccc2)nn1,Non-toxic,Dose-dependent effect,,

# Further lines, the molecule ahead of its results:
SMILES,Activity [1],solubility [2],Activity (Mus musculus [3]),Activity (Mus musculus [5]),Activity (Mus musculus [6]),Activity (Mus musculus [7]),Activity (Mus musculus [9]),Activity (Mus musculus [11]),Activity (Mus musculus [12]),Activity (Mus musculus [13]),Activity [4],Activity (T-cell),Activity (Mus musculus [8]),Activity (Mus musculus [10])
CCCCCCCCCCCCCC[C@@H](O)[C@@H](O)[C@H](CO[C@H]1O[C@H](CO)[C@H](O)[C@H](O)[C@H]1O)n1cc(COCCCCCCCCCCCCOCCCCCCOCc2ccccc2)nn1,Active,soluble,Active,inactive,Active,Active,inactive,Active,Active,,Non-toxic,Dose-dependent effect,inactive,inactive
CCCCCCCCCCCCCCCCCCCCCCCCCC(=O)N[C@@H](CO[C@H]1O[C@H](CO)[C@H](O)[C@H](O)[C@H]1O)[C@H](O)[C@H](O)CCCCCCCCCCCCCC [RGI-7000],Active,,Active,Active,Active,Active,Active,Active,Active,,Non-toxic,,Active,Active
CCCCCCCCCCCCCC[C@@H](O)[C@@H](O)[C@H](CO[C@H]1O[C@H](CO)[C@H](O)[C@H](O)[C@H]1O)n1cc(COCCCCCCOCc2ccccc2)nn1,,soluble,,,,Active,,,,Active,Non-toxic,Dose-dependent effect,,
CCCCCCCCCCCCCC[C@@H](O)[C@@H](O)[C@H](CO[C@H]1O[C@H](CO)[C@H](O)[C@H](O)[C@H]1O)n1cc(COCCOCc2ccccc2)nn1,,soluble,,,,inactive,,,,,Non-toxic,Dose-dependent effect,,
CCCCCCCCCCCCCC[C@@H](O)[C@@H](O)[C@H](CO[C@H]1O[C@H](CO)[C@H](O)[C@H](O)[C@H]1O)n1cc(COCCCCCCCCCCCCOCCCCOCc2ccccc2)nn1,Active,soluble,Active,inactive,Active,Active,inactive,Active,Active,,Non-toxic,Dose-dependent effect,inactive,inactive
CCCCCCCCCCCCCC[C@@H](O)[C@@H](O)[C@H](CO[C@H]1O[C@H](CO)[C@H](O)[C@H](O)[C@H]1O)n1cc(COCCCCOCc2ccccc2)nn1,,soluble,,,,Active,,,,,Non-toxic,Dose-dependent effect,,
